This is a sample that favours compounds with a hit; in the whole collection about 2.1% have one here.
SUMO Mot1 rescue – blocks SUMOylation pathway, rescuing yeast Mot1-301 growth; 320,000 tested, 1% active; S. cerevisiae Mot1-301 growth rescue, ATP luminescence, 38.5C; percent above DMSO median, 100 means doubled; growth rescue, % at 18.8 µM; AID 2716;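 active = every valid replicate shows activation above 250% relative to neutral control wells; inactive = the rest, any valid replicate at or below 250%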
ASAP1 inh – blocks human ASAP1-stimulated Arf1 GTP hydrolysis; Q9ULH1; GDP FP detection; inhibition, % at 16.5 µM; 360,000 tested, 0.19% active; in the data active = inhibition above about 25%
ARFGAP1 inh – rat ARFGAP1 inhibition | 360,000 tested, 0.26% active | Q62848 | Arfgap1-stimulated ARF1 GTP hydrolysis, GDP FP detection | inhibition, % at 16.5 µM;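 active = inhibition above a per-plate limit, mean inhibition of low control wells plus 3 SD, cut at about 25% in these data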
Target sequence (Q62848 1-136 limits assumed): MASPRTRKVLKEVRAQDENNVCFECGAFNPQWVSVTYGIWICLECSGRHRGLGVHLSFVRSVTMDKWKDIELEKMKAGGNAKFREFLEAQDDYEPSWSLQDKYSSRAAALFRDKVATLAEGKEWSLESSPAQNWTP
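System: truncated rat Arfgap1 GAP domain / Medium: HEPES-based buffer, pH 7.5 / Also added: N-terminally truncated human ARF1-GTP substrate / Incubation: enzyme reaction 120 min at 25 °C after 20 min preincubation / Measured by: FP of antibody-bound GDP Alexa 633 tracer, ex 620/em 688 nm / Replicates: singlicate, each compound tested once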
Statin myotox sup – protects C2C12 myotubes from simvastatin toxicity; ATP luminescence, 48 h; scaled: DMSO 0, geranylgeraniol control 100; rescue of ATP level, % at 7.49 µM; 330,000 tested, 0.78% active;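 active = mean ATP rescue above about 67%, or every replicate alone reaching that limit, limit read from the data, passing the limit was not always enough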;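 note: myotubes were challenged with 10 µM simvastatin during compound exposure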
APOBEC3G inh – APOBEC3G (human) deaminase inhibition; AID 493012; 330,000 tested, 0.28% active; inhibition, % at 20 µM; recombinant A3G, ssDNA deamination FAM/TAMRA fluorescence;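 active = inhibition of at least 40% at 20 µM, with no more than 30% in the related APOBEC3A deaminase screen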
A3A deaminase – human APOBEC3A DNA deaminase inhibition | P31941 | recombinant A3A, FAM/TAMRA ssDNA deamination fluorescence | inhibition, % at 20 µM | 330,000 tested, 0.41% active | AID 493011;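 active = at least 40% inhibition at 20 µM here, with at most 30% in a related deaminase screen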
Target sequence (P31941 whole entry, looked up): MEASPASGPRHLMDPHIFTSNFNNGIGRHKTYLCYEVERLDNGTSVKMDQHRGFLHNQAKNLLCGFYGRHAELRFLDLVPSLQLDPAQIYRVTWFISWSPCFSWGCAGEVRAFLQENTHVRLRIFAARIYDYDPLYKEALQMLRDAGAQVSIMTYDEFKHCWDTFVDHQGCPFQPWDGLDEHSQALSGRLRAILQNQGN
ASAP1 GAP conf – confirmation of human ASAP1 inhibitors | 620 tested, 37% active | inhibition, % at 16.5 µM | AID 624431 | shares compounds with ASAP1 inh | ASAP1-stimulated Arf1 GTPase, GDP fluorescence polarization;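 active = mean inhibition over triplicates exceeds the hit threshold derived for the earlier primary screening run, cut at about 25% in these data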
Hits are given with their value; 0 = inactive; - = no result shown; ! = a repeat was not active.

SMILES	SUMO Mot1 rescue	ASAP1 inh	ARFGAP1 inh	Statin myotox sup	APOBEC3G inh	A3A deaminase	ASAP1 GAP conf
O=C(N/N=C/C(Br)=C/c1ccccc1)c1ccc([N+](=O)[O-])cc1	0	48	0	0	0	0	78
COc1cccc(-c2ccc3c(c2)O[C@H](CN(C)C(=O)c2ccccc2F)[C@H](C)CN([C@H](C)CO)S3(=O)=O)c1	-	25.1	0	0	-	-	0
COc1cccc(-c2ccc3c(c2)[C@@H]2[C@@H](CCN2C(=O)C2CCOCC2)[C@@H](CO)N3)c1	-	-	-	0	-	-	-
Cc1ccc(C2=NC(=O)/C(=C/c3cc(O)c(O)c(Br)c3)S2)cc1	-	30.5	0	0	0	0	69.0
O=C(CCCN1C(=O)/C(=C/c2ccc(F)cc2)SC1=S)NCCCn1ccnc1	0	26	0	0	0	0	0
Cc1ccc(C(=O)O/N=C(\N)c2cccc([N+](=O)[O-])c2)cc1	0	0	0	0	0	0	-
C[C@H]1CN([C@@H](C)CO)C(=O)c2cc(NC(=O)CCCN(C)C)ccc2O[C@H]1CN(C)Cc1ccc(-c2ccccc2)cc1	-	-	-	0	-	-	-
Cc1ccccc1CC1(CO)CCCN(C(=O)CCC(F)(F)F)C1 (centres undefined)	0	0	0	0	0	0	-
COc1ccc(C(=O)Nc2ccc(OCC(F)(F)C(F)F)c(C(F)(F)F)c2)cc1OC	0	26.5	0	-	0	0	26.2
COc1cc2c(cc1OC)CN(C(=O)c1ccc(-c3ccccc3)cc1)CC2	0	0	0	0	0	0	-
CC(C)NC(=O)Nc1ccc2c(c1)C(=O)N([C@@H](C)CO)C[C@@H](C)[C@@H](CN(C)Cc1ccc(Oc3ccccc3)cc1)O2	-	-	-	0	-	-	-
COc1cc2c(C#N)c(N3CCCC3)nc(N)c2c(N)n1	0	43.4!	0	0	0	0	0
Cc1ccc(-c2nnc(N(C)C(=O)c3cccnc3)s2)cn1	0	25.6	0	0	0	0	0
C[C@@H]1CC2=C(C(=O)OC(C)(C)O2)[C@H](c2ccc(Cl)cc2)O1	-	26	0	-	-	-	0
O=C(C[C@H]1C=C[C@@H](NS(=O)(=O)c2ccccc2)[C@H](CO)O1)NCc1ccc(Cl)c(Cl)c1	-	-	-	0	-	-	-
Cc1ccc(C(=O)NCCC2=CCCCC2)cc1S(=O)(=O)N1CCCCC1	0	27.9	0	0	0	0	0
CCN1CCN(c2cc(C)c3cc(NC(=O)c4ccc(OC)c(OC)c4)ccc3n2)CC1	0	37.2	0	0	0	0	49.9
CN(C)C(=O)c1cccc(-c2ccc3c(c2)[C@H]2[C@H](CCN2C(=O)C2CCCCC2)[C@@H](CO)N3)c1	-	-	-	0	-	-	-
Cc1ccc(C=NNC(=O)c2cc(-c3cccnc3)nc3ccccc23)o1	0	24.8	0	0	0	0	0
O=C(N/N=C/c1cccnc1)c1cc2c(ccc3ccccc32)o1	0	28	0	0	0	0	55
O=c1cc(-c2ccc(O)c(O)c2)oc2c1ccc1ccccc12	0	24.7	0	0	0	0	0
COc1cc(/C=C2\SC(c3ccc(C)cc3)=NC2=O)cc(OC)c1O	0	24.8	0	-	0	0	36.4
O=C(O)C1[C@H]2C(=O)N(Cc3cccs3)C[C@]23C=C[C@H]1O3 (some centres undefined)	0	24.8	0	0	0	0	0
CCCNC(=O)Nc1ccc2c(c1)OC[C@H](C)N(C(=O)C1CCOCC1)C[C@H](C)[C@H](OC)CN(C)C2=O	-	-	-	0	-	-	-
Cc1cc(NC2=CC(=O)C(=O)c3ccccc32)no1	-	28.9	0	-	-	-	0
SMILES	SUMO Mot1 rescue	ASAP1 inh	ARFGAP1 inh	Statin myotox sup	APOBEC3G inh	A3A deaminase	ASAP1 GAP conf
O=C(C[C@H]1CC[C@H]2[C@@H](COC[C@@H](O)CN2S(=O)(=O)c2ccc(F)cc2)O1)NCc1ccc(Cl)c(Cl)c1	-	-	-	0	-	-	-
N#Cc1c(N2CCCC2)nc(N)c2c(N)nc(N3CCCC3)cc12	0	26.6	0	0	0	0	0
CCNC(=O)[C@H]1[C@H](CO)[C@H]2Cn3c(ccc(-c4ccccc4)c3=O)[C@@H]1N2Cc1cccnc1	-	-	-	0	-	-	-
CCCOc1cc2c(C#N)c(N3CCCC3)nc(N)c2c(N)n1	0	35.5	0	0	0	0	0
CC[n+]1c(/C=C/C=C/N(C(C)=O)c2ccccc2)sc2ccccc21	0	45	0	0	0	0	44
CN1CCN(C(=O)C[C@H]2C=C[C@H](NC(=O)Cc3ccccn3)[C@H](CO)O2)CC1	-	-	-	0	-	-	-
C[C@H](CO)N1C[C@H](C)[C@@H](CN(C)Cc2ccc(Cl)c(Cl)c2)Oc2ccc(N(C)C)cc2CC1=O	-	-	-	0	-	-	-
CC1CCc2cccc3c2N1c1cc(C#N)c(C#N)cc1O3 (centres undefined)	0	27.2	0	0	0	0	0
O=C(Nc1ccc2oc(=O)ccc2c1)c1ccc(-c2ccc(Cl)cc2)o1	0	48.4	0	-	0	0	68.6
O=C(C[C@H]1CC[C@@H](NC(=O)C2CC2)[C@@H](CO)O1)NCCCN1CCOCC1	-	-	-	0	-	-	-
CCN1CCCC1CN(Cc1cc2ccc(C)cc2[nH]c1=O)C(=S)Nc1ccccc1OC (centres undefined)	0	0	0	-	0	0	-
C[C@@H]1CN([C@@H](C)CO)C(=O)c2cc(NC(=O)CCC(F)(F)F)ccc2O[C@@H](C)CCCCO[C@H]1CN(C)S(=O)(=O)c1cn(C)cn1	-	-	-	0	-	-	-
CCNC(=O)C[C@H]1CC[C@H](NS(=O)(=O)c2ccc(F)cc2)[C@@H](CO)O1	-	-	-	0	-	-	-
CCNC(=O)C[C@@H]1CC[C@H]2[C@H](COc3ccc(NC(=O)Cc4ccccc4)cc3C(=O)N2C)O1	-	-	-	0	-	-	-
CCOc1ccc(Br)cc1S(=O)(=O)Nc1ccc(C(=O)OCC(=O)N(C)c2ccccc2)cc1	0	26.3	0	-	0	0	0
Cc1cccc(OCc2nnc(SCC(=O)Nc3ccc(N4CCOCC4)cc3)o2)c1	0	31.6	0	0	0	0	0
Cc1ccc(NC2=C(N3CCOCC3)C(=O)c3ccccc3C2=O)cc1	0	36	0	0	0	0	0
Cc1cc(NC(=O)CSc2nnc3c(C)cc4c(C)ccc(C)c4n23)no1	0	0	0	0	0	0	-
CNC(=O)C[C@H]1CC[C@@H]2[C@H](COc3ccc(NC(=O)C4CC4)cc3C(=O)N2C)O1	-	-	-	0	-	-	-
COc1ccc(CNC(=O)C2CCN(C(=O)c3ccc(-c4ccccc4)cc3)CC2)cc1	0	0	0	0	0	0	-
CO[C@H]1CN(C)C(=O)c2ccc(NC(=O)c3ccccc3)cc2OC[C@@H](C)N(C(=O)C2CC2)C[C@@H]1C	-	-	-	0	-	-	-
CNC(=O)c1cc(OCC(F)(F)F)ccc1OCC(F)(F)F	0	0	0	-	0	0	-

Source: PubChem BioAssay
